Paper PMC3064429 (Bioorganic & medicinal chemistry, 2011)

Legend:
σ1 receptor [1] = conditions: cited from earlier work
σ2 receptor [2] = conditions: cited from earlier work
[3] = Compound stability in stock buffer for in vitro binding assays; type: physicochemical; conditions: for State after 25 days in stock buffer: stock buffer 2.5% AcOH, 1% EtOH in water; for Purity by HPLC after 25 days in stock buffer: 10^-3 M in water with 1% EtOH and 0.1% or 2.5% AcOH
Summary of the method: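 Those prepared as HCl or oxalate salts were held instead in 0.1% AcOH with 1% EtOH. After 25 days in stock buffer, purity of each compound was analysed by analytical HPLC.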

σ1 receptor [4] = biological target: σ1 receptor (Cavia porcellus, UniProt Q60492); assay: Competition binding assay at σ1 receptors with [3H]; set-up: species or system guinea pig
σ2 receptor [5] = biological target: T1, σ2 receptor (Cavia porcellus, UniProt H0V073); assay: Competition binding assay at σ2 receptors with [3H]DTG / 500 nM; set-up: species or system guinea pig
T1 sequence (H0V073 1-176): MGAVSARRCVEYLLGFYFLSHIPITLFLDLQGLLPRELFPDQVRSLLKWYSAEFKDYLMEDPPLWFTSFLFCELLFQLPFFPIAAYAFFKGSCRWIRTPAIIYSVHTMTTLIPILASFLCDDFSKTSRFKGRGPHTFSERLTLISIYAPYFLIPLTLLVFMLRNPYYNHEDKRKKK

σ1 receptor (Cavia porcellus, UniProt Q60492), sequence (Q60492 whole entry): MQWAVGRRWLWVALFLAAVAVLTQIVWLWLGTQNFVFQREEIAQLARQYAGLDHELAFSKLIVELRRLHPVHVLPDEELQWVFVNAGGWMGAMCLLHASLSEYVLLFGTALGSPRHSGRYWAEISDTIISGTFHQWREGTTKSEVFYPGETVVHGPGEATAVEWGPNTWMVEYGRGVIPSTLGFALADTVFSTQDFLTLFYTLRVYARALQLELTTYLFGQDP

## COc1ccc(CCNCCCCNC(=O)c2cc(Br)cc(OC)c2OC)cc1OC [Compound 2]
σ1 receptor [1]
  Change in σ1 affinity relative to 1: no change
σ2 receptor [2]; relative to 1
  Decrease in σ2 affinity relative to 1: 1700 fold

## COc1cc2c(cc1OC)N(CCCCNC(=O)c1cc(Br)cc(OC)c1OC)CC2 [Compound 5, 5-bromo-N-(4-(5,6-dimethoxyindolin-1-yl)butyl)-2,3-dimethoxybenzamide]
[3]
  State after 25 days in stock buffer: totally decomposed
σ1 receptor [4]; 3 (5R-2) vs. 5 (5R-1)
  Poorer σ1 affinity, 3 vs. 5: 3 times

## COc1cc2c(cc1OC)CN(CCCCNC(=O)c1cc(Br)cc(OC)c1OC)CCC2 [Compound 6, 5-bromo-N-(4-(7,8-dimethoxy-4,5-dihydro-1H-benzo[c]azepin-2(3H)-yl)butyl)-2,3-dimethoxybenzamide]
[3]
  Purity by HPLC after 25 days in stock buffer: exceeded 95%

## COc1cc2c(cc1OC)CCN(CCCCNC(=O)c1cc(Br)cc(OC)c1OC)CC2 [Compound 4, 5-bromo-N-(4-(7,8-dimethoxy-4,5-dihydro-1H-benzo[d]azepin-3(2H)-yl)butyl)-2,3-dimethoxybenzamide]
[3]
  Purity by HPLC after 25 days in stock buffer: exceeded 95%
σ1 receptor [4]; compared to 6 (7R-2) and 7 (7R-1)
  Poorest σ1 affinity by a factor compared to 6 and 7: 2

## COc1cc2c(cc1OC)CN(CCCCNC(=O)c1cc(Br)cc(OC)c1OC)CC2 [Compound 1]
σ2 receptor [2]; read-out: Ki (nM) σ2
  Ki: 8.2 nM

## 5-bromo-N-(4-((3,4-dimethoxyphenethyl)(methyl)amino)butyl)-2,3-dimethoxybenzamide [Compound 9]
[3]
  Purity by HPLC after 25 days in stock buffer: exceeded 95%

## COc1cc2c(cc1OC)CN(CCCCNC(=O)c1cc(Br)cc(OC)c1OC)C2 [Compound 3, 5-bromo-N-(4-(5,6-dimethoxyisoindolin-2-yl)butyl)-2,3-dimethoxybenzamide]
[3]
  Purity by HPLC after 25 days in stock buffer: exceeded 95%
σ2 receptor [5]; relative to 1
  Improvement of σ2 affinity over that of 1: 70%
σ1 receptor [4]; relative to 1
  Decrease in σ1 affinity relative to 1: approximately 50%

## 5-bromo-N-(4-(7,8-dimethoxy-2,3,4,5-tetrahydro-1H-benzo[b]azepin-1-yl)butyl)-2,3-dimethoxybenzamide [Compound 7]
[3]
  Purity by HPLC after 25 days in stock buffer: exceeded 95%
σ2 receptor [5]; 7 (7R-1) vs. 6 (7R-2)
  Poorer σ2 affinity relative to 6: ~30 times
σ2 receptor [5]; ratio of Ki values
  Selectivity Ki σ1 / Ki σ2: 0.29
σ1 receptor [4]; 7 (7R-1) vs. 6 (7R-2)
  Poorer σ1 affinity relative to 6: 20%
σ1 receptor [4]; read-out: Ki (nM) σ1, [3H](+)-PTZ, guinea pig brain membranes, mean ± SEM, n = 4
  Ki: 2560 ± 175 nM

## COc1cc2c(cc1OC)N(CCCCNC(=O)c1cc(Br)cc(OC)c1OC)CCC2 [Compound 8, 5-bromo-N-(4-(6,7-dimethoxy-3,4-dihydroquinolin-1(2H)-yl)butyl)-2,3-dimethoxybenzamide]
[3]
  State after 25 days in stock buffer: totally decomposed
σ2 receptor [5]; relative to 1 (Mach Lead)
  σ2 affinity relative to 1 (in words): totally ablated
σ1 receptor [4]; relative to 1 (Mach Lead)
  σ1 affinity decreased by a factor, relative to 1: 5
